Converted amounts (≈) assume the structure as drawn. The source made the active and inactive calls. The rule behind the calls is not given here.
Experiments:
[1] = Metabolic stability of the compound in human liver microsomes assessed as half life at 1 uM by LC-MS analysis; format: ADME, Microsome
How it was run: (§1)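 Compound at 1 μM final (from 10 or 20 mM DMSO stocks) was incubated with 0.5 mg/mL pooled human or mouse liver microsomes. The mix held 1.3 mM NADP and 3.3 mM MgCl₂ in 0.1 M PBS pH 7.4, and the reaction was started with 1 U/mL G6PD. Incubation was at 37 °C with shaking, and samples were quenched with cold acetonitrile at 0, 10, 20, 30 and 60 min.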

[2] = Metabolic stability of the compound in mouse liver microsomes assessed as half life at 1 uM by LC-MS analysis; format: ADME, Microsome; how it was run: as §1
[3] = tested on: Plasmodium falciparum; assay: Antimalarial activity against sporozoites stage of Plasmodium falciparum D6 after 3 days by microdilution technique; format: functional, organism-based; settings: D6, 72 h, in the assay text read “blood stage” for “sporozoites stage”
How it was run: (§2)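 P. falciparum clones were tested in vitro using a modified semiautomated microdilution technique.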

[4] = tested on: Plasmodium falciparum; assay: Antimalarial activity against […] of Plasmodium falciparum TM91C235 after for 3 days by microdilution technique; format: functional, organism-based; settings: TM91C235, 72 h; how it was run: as §2
[5] = tested on: Plasmodium falciparum; assay: Antimalarial activity against […] of Plasmodium falciparum W2 after for 3 days by microdilution technique; format: functional, organism-based; settings: W2, 72 h; how it was run: as §2
[6] = tested on: Plasmodium berghei; assay: Antimalarial activity against Plasmodium berghei in exoerythrocytic mouse model assessed as causal prophylaxis at 160 mg/kg/day, po administered one day before infection, on day of infection and one day post infection; format: functional, organism-based
How it was run: (§3)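 P. berghei sporozoite exoerythrocytic mouse model. Compound was ground and suspended in hydroxyethylcellulose plus Tween 80, then given po at several dose levels once daily: the day before, 4 h before, and the day after sporozoite inoculation. Mice alive on day 31 with no parasites in any blood film were scored as protected.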

[7] = tested on: Mus musculus; assay: Toxicity in exoerythrocytic mouse model assessed as reduction in body weight at 160 mg/kg/day, po administered one day before infection, on day of infection and one day post infection measured on day 31; format: organism-based; design: route oral; settings: in vivo
[8] = tested on: Mus musculus; assay: Toxicity against exoerythrocytic mouse model assessed as reduction in body weight at 320 mg/kg/day, po administered one day before infection, on day of infection and one day post infection measured up to 31 days; format: organism-based; design: route oral; settings: in vivo, 744 h
[9] = tested on: Plasmodium berghei; assay: Antimalarial activity against Plasmodium berghei in exoerythrocytic mouse model assessed as causal prophylaxis at 320 mg/kg/day, po administered one day before infection, on day of infection and one day post infection; format: functional, organism-based; how it was run: as §3
[10] = Metabolic stability of the compound in rhesus monkey microsomes assessed as half life at 1 uM by LC-MS analysis; format: ADME, Macaca mulatta, Microsome

SMILES | half-life at 1 µM [1] [min] | half-life at 1 µM [2] [min] | IC50 [3] [µg/mL] | IC50 [4] [µg/mL] | IC50 [5] [µg/mL] | Activity [6] | Activity [7] | Activity [8] | Activity [9] | half-life at 1 µM [10] [min]
CC(C)n1ccnc1/N=C(/NC(=O)OC(C)(C)C)Nc1ccc(Cl)c(Cl)c1 | > 60 | > 60 | > 5 | > 5 | > 5 |  |  |  |  | 
CC(C)N1CCN=C1/N=C(/Nc1ccc(Cl)c(Cl)c1)NC(C)(C)C | > 60 | 16.6 | 0.4 (≈ 1.08 µM) |  | 0.4 (≈ 1.08 µM) | inactive | Toxic | Toxic |  | 
CC(C)C(=O)N/C(=N/c1nccn1C(C)C)Nc1ccc(Cl)c(Cl)c1 | > 60 | > 60 | 2.5 (≈ 6.54 µM) | 2.2 (≈ 5.75 µM) | 1 (≈ 2.62 µM) |  |  |  |  | 
N/C(=N\c1nccn1Cc1ccccc1)Nc1ccc(Cl)c(Cl)c1 | > 60 | 37 | > 2 | > 2 | > 2 | inactive |  |  | inactive | 
CC(C)N/C(=N\c1nccn1Cc1ccccc1)Nc1ccc(Cl)c(Cl)c1 | 16 | 18 | 1.3 (≈ 3.23 µM) | 2.5 (≈ 6.21 µM) | 1.6 (≈ 3.98 µM) | inactive |  |  | inactive | 
CC(C)n1ccnc1/N=C(/Nc1ccc(Cl)c(Cl)c1)N1CCCCC1 | 27 | 19.7 | 0.5 (≈ 1.31 µM) | 0.3 (≈ 0.789 µM) | 0.3 (≈ 0.789 µM) | inactive |  |  | inactive | 7.8
CC(C)n1ccnc1/N=C(/NC(=O)C(C)(C)C)Nc1ccc(Cl)c(Cl)c1 | > 60 | > 60 | > 5 | > 5 | > 5 | inactive |  |  | inactive | 
CC(C)N1CCN=C1/N=C(/Nc1ccc(Cl)c(Cl)c1)NC12CC3CC(CC(C3)C1)C2 | > 60 | > 60 | 0.3 (≈ 0.669 µM) | 0.2 (≈ 0.446 µM) | 0.2 (≈ 0.446 µM) |  |  |  |  | 
CC(C)n1ccnc1/N=C(/Nc1ccc(Cl)c(Cl)c1)NC(C)(C)C | 40.4 | 18.2 | 1.1 (≈ 2.99 µM) |  | 1 (≈ 2.72 µM) | inactive |  |  | inactive | 
CC(C)n1ccnc1/N=C(\NCC(C)(C)C)Nc1ccc(Cl)c(Cl)c1 | 32.9 | 10.8 | 1.4 (≈ 3.66 µM) |  | 0.9 (≈ 2.35 µM) | inactive |  |  | inactive | 
CC(C)N1CCN=C1/N=C(/Nc1ccc(Cl)c(Cl)c1)N1CCCCC1 | > 60 | 21.5 | 0.4 (≈ 1.05 µM) | 0.3 (≈ 0.785 µM) | 0.2 (≈ 0.523 µM) |  | Toxic | Toxic |  | 
CC(C)(C)n1ccnc1/N=C(\N)Nc1ccc(Cl)c(Cl)c1 | > 60 | 48 | 1.6 (≈ 4.9 µM) | 1.2 (≈ 3.68 µM) | 0.4 (≈ 1.23 µM) | inactive |  |  | inactive | 45
CC(C)C(=O)N/C(=N/c1nccn1Cc1ccccc1)Nc1ccc(Cl)c(Cl)c1 | 19.7 | 11 | > 2 | > 2 | > 2 | inactive |  |  | inactive | 
CCC(CC)C(=O)N/C(=N/c1nccn1C(C)(C)C)Nc1ccc(Cl)c(Cl)c1 | 26 | 12.5 | > 5 | > 5 | > 5 | inactive |  |  |  | 
CC(C)N/C(=N\c1nccn1C(C)(C)C)Nc1ccc(Cl)c(Cl)c1 | 48 | 9 | 1.4 (≈ 3.8 µM) | 0.9 (≈ 2.44 µM) | 0.4 (≈ 1.09 µM) |  | Toxic | Toxic |  | 
CC(C)n1ccnc1/N=C(/NC(=O)Cc1ccccc1)Nc1ccc(Cl)c(Cl)c1 | > 60 | 50.8 | > 5 | > 5 | > 5 | inactive |  |  | inactive | 
CC(C)N/C(=N\c1ncc[nH]1)Nc1ccc(Cl)c(Cl)c1 | > 60 | 37.6 | > 5 | > 5 | 0.6 (≈ 1.92 µM) |  | Toxic | Toxic |  | 
CC(C)n1ccnc1/N=C(\N)Nc1ccc(Cl)c(Cl)c1 | > 60 | 27.7 | 2.8 (≈ 8.97 µM) | 2.4 (≈ 7.69 µM) | 0.7 (≈ 2.24 µM) | Active |  |  | Active | > 60
CC(C)N/C(=N\C1=NCCN1C(C)C)Nc1ccc(Cl)c(Cl)c1 | 50.7 | 13.6 | 0.5 (≈ 1.4 µM) | 0.7 (≈ 1.96 µM) | 0.4 (≈ 1.12 µM) | inactive | Toxic | Toxic |  | 
CC(C)N1CCN=C1/N=C(\N)Nc1ccc(Cl)c(Cl)c1 | > 60 | > 60 | 1.4 (≈ 4.46 µM) | 1.2 (≈ 3.82 µM) | 0.7 (≈ 2.23 µM) |  |  |  |  | 36.3
CCC(CC)C(=O)N/C(=N/c1nccn1C(C)C)Nc1ccc(Cl)c(Cl)c1 | > 60 | > 60 | 1 (≈ 2.44 µM) | 2.9 (≈ 7.07 µM) | 0.3 (≈ 0.731 µM) | inactive |  |  | inactive | 
N/C(=N\c1ncc[nH]1)Nc1ccc(Cl)c(Cl)c1 | 42.5 | 23.6 | 0.5 (≈ 1.85 µM) | 2.5 (≈ 9.26 µM) | 1.4 (≈ 5.18 µM) | inactive |  |  | inactive | 
CC(C)(C)C(=O)N/C(=N/c1nccn1C(C)(C)C)Nc1ccc(Cl)c(Cl)c1 | > 60 | > 60 | > 5 | > 5 | > 5 |  |  |  |  | 
CC(C)(C)Cn1ccnc1/N=C(/Nc1ccc(Cl)c(Cl)c1)NC(C)(C)C | 12.1 | 11.7 | 0.8 (≈ 2.02 µM) |  | 0.8 (≈ 2.02 µM) | inactive |  |  | inactive | 
CC(C)N/C(=N\c1nccn1CC(C)(C)C)Nc1ccc(Cl)c(Cl)c1 | 20.3 |  | 1.1 (≈ 2.88 µM) |  | 1.5 (≈ 3.92 µM) | inactive |  |  | inactive | 

Reference: ChEMBL document CHEMBL1828578, “Antimalarial activities of new guanidylimidazole and guanidylimidazoline derivatives” (J Med Chem, 2011)
